Test results as given in ChEMBL document CHEMBL1136004, “Ethyl (3S,4aR,6S,8aR)-6-(4-ethoxycar- bonylimidazol-1-ylmethyl)decahydroiso-quinoline-3-carboxylic ester: a prodrug of a GluR5 kainate receptor antagonist active in two animal models of acute migraine” (J Med Chem, 2002).

Key:
[1] = biological target: Glutamate receptor 2 (Homo sapiens, UniProt P42262); assay: Ability to displace binding of [3H]AMPA to recombinant human Ionotropic glutamate receptor AMPA 2
[2] = biological target: Glutamate receptor 3 (Homo sapiens, UniProt P42263); assay: Ability to displace binding of [3H]AMPA to recombinant human Ionotropic glutamate receptor AMPA 3
How it was run: (§1)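 Radioligand displacement with [3H]AMPA on membranes from HEK 293 cells expressing the cloned human AMPA receptor subunit. Ki (μM) reported as the mean ± SEM of at least three determinations.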

[3] = biological target: Glutamate receptor 1 (Homo sapiens, UniProt P42261); assay: Ability to displace binding of [3H]AMPA to recombinant human Ionotropic glutamate receptor AMPA 1; how it was run: as §1
[4] = biological target: T1, Glutamate receptor ionotropic, kainate 2 (Homo sapiens, UniProt Q13002); assay: Ability to displace binding of [3H]KA to recombinant human KA receptor Ionotropic glutamate receptor ionotropic kainate 2 expressed in EK 293 cell membranes
How it was run: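 Displacement of [3H]KA binding on membranes from HEK 293 cells expressing the recombinant human kainate receptor subunit. Ki (μM) given as the mean ± SEM from at least three determinations.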

[5] = biological target: Glutamate receptor 4 (Homo sapiens, UniProt P48058); assay: Ability to displace binding of [3H]AMPA to recombinant human Ionotropic glutamate receptor AMPA 4; how it was run: as §1
[6] = biological target: Glutamate receptor ionotropic, kainate 1 (Homo sapiens) (UniProt P39086); assay: Ability to displace binding of [3H]KA to recombinant human Ionotropic glutamate receptor ionotropic kainate 1
[7] = biological target: T1, Glutamate receptor ionotropic, kainate 2; assay: Ability to displace binding of [3H]KA to recombinant human KA receptor Ionotropic glutamate receptor ionotropic kainate 2
[8] = biological target: Glutamate receptor ionotropic, kainate 3 (Homo sapiens) (UniProt Q13003); assay: Ability to displace binding of [3H]KA to recombinant human KA receptor Ionotropic glutamate receptor ionotropic kainate 3
[9] = Compound was administered orally 1 h prior to trigeminal stimulation and was evaluated for the decrease extravasation

T1 sequence (Q13002 whole entry): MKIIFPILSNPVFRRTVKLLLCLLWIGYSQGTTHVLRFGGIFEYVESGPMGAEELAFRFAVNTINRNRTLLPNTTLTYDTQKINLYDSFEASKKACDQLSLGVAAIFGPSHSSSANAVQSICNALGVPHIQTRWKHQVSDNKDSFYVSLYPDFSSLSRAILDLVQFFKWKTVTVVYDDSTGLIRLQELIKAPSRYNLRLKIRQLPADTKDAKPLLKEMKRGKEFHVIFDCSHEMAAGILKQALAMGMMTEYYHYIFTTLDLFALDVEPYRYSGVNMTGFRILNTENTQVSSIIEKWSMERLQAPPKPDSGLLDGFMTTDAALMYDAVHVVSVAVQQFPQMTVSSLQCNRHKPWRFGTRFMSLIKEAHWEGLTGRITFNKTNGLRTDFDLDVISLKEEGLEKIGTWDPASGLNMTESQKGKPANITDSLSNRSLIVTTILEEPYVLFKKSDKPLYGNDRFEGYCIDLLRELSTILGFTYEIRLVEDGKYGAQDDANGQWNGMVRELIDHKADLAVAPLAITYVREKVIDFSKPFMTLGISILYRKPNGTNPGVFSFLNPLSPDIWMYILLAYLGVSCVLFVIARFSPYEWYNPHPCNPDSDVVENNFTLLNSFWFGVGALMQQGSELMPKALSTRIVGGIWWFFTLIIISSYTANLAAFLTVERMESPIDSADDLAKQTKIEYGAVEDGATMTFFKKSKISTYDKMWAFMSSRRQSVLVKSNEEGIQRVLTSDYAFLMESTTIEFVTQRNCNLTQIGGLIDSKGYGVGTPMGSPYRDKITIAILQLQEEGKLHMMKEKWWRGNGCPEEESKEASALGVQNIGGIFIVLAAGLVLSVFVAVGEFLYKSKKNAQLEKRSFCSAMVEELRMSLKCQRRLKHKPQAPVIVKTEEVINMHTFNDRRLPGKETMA
Chain of Glutamate receptor 1 (P42261 whole entry): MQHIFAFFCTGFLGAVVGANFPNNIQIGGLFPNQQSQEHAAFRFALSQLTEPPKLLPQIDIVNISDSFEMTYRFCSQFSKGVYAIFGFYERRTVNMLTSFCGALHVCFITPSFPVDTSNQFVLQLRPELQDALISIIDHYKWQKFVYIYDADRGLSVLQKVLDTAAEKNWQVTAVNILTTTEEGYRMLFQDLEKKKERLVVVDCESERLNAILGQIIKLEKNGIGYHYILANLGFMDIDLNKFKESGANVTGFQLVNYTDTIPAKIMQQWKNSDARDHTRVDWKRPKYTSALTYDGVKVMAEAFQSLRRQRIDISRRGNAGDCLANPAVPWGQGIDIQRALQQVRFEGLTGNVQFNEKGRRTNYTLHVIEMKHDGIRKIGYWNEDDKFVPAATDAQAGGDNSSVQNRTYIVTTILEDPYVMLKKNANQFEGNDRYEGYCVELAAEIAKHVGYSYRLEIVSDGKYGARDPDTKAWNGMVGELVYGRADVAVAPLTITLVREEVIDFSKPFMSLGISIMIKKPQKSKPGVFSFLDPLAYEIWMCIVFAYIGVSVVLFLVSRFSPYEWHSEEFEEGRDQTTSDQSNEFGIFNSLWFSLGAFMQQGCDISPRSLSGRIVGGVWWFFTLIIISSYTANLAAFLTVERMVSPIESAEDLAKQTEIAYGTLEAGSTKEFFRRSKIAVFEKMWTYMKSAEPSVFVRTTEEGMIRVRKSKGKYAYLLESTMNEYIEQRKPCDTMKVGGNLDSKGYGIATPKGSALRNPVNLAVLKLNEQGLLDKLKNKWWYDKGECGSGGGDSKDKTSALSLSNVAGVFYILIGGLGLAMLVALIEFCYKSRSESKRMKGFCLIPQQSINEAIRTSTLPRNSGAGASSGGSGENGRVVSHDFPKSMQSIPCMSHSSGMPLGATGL
Chain of Glutamate receptor 3 (P42263 whole entry): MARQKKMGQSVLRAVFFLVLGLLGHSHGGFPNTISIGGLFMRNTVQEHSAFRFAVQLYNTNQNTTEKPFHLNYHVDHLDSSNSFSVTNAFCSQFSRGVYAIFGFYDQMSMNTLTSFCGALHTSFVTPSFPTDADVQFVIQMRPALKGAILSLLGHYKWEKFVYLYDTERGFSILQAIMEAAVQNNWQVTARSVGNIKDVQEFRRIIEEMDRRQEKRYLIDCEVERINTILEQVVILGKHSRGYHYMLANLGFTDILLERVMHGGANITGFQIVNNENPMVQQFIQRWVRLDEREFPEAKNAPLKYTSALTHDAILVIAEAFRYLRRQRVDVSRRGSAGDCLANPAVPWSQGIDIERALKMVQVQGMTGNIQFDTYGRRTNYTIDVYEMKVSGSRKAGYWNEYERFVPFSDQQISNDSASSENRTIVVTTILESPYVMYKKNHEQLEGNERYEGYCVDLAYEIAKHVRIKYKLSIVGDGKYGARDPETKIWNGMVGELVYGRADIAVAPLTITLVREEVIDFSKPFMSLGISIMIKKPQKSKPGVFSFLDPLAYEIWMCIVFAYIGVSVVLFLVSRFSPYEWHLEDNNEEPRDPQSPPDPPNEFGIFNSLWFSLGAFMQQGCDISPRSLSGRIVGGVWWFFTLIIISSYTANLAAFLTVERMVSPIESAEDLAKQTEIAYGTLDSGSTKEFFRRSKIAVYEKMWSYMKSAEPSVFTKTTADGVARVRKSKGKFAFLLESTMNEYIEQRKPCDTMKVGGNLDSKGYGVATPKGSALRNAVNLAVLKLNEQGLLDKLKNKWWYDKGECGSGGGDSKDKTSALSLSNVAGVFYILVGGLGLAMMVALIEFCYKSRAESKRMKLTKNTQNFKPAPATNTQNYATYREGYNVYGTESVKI
Chain of Glutamate receptor 4 (P48058 whole entry): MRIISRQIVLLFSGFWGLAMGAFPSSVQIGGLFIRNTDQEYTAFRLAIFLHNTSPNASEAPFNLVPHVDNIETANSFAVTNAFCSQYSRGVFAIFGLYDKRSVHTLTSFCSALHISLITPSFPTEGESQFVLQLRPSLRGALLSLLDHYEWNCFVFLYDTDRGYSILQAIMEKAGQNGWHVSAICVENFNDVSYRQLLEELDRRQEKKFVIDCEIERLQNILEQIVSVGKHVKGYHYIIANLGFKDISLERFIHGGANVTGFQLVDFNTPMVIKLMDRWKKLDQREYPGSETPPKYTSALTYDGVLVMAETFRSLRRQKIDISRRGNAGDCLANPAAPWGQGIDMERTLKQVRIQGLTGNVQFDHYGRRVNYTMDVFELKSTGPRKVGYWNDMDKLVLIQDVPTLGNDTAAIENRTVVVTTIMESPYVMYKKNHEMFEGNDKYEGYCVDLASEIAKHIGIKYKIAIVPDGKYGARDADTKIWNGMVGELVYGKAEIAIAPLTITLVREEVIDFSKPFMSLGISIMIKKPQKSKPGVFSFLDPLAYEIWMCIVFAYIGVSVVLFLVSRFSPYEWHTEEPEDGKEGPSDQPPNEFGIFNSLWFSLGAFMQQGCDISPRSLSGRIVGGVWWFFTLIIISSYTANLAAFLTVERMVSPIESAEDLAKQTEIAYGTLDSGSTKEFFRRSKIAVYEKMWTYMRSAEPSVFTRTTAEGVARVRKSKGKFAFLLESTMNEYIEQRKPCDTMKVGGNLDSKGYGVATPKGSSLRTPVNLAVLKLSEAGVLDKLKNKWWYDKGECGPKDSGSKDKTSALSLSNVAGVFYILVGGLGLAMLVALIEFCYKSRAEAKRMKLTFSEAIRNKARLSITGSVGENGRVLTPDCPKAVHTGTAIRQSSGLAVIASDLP
Chain of Glutamate receptor 2 (P42262 whole entry): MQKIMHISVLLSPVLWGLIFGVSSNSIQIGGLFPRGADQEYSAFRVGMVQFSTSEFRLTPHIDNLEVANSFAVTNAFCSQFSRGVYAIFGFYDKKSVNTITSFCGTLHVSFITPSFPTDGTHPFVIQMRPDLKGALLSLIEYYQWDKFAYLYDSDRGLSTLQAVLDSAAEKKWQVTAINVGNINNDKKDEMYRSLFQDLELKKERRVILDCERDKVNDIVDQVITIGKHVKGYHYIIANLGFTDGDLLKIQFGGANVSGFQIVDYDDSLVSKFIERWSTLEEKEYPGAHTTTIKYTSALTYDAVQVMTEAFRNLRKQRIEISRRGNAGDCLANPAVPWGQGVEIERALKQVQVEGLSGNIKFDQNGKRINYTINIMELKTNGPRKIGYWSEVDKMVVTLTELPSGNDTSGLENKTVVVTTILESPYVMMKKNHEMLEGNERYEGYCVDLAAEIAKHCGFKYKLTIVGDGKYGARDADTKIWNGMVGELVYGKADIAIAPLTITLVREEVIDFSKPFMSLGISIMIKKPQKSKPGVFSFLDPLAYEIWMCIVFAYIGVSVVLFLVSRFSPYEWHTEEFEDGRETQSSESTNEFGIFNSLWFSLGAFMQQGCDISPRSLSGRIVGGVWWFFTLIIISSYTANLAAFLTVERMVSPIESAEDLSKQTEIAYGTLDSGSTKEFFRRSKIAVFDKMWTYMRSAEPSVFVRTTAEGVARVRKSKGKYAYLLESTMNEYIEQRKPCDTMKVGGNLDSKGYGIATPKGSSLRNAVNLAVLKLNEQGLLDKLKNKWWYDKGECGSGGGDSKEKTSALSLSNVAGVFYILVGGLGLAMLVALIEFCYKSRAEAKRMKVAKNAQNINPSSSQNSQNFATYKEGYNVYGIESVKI

O=C(O)c1cn(C[C@H]2CC[C@H]3CN[C@H](C(=O)O)C[C@H]3C2)cn1
Ki [1]: 117 µM | Ki [2]: 247 µM | Ki [3]: 134 µM | Ki [4]: 236 µM | Ki [5]: 262 µM | Ki [6]: 0.156 µM | Ki [7]: > 1000 µM | Ki [8]: 48.5 µM

O=C(O)[C@@H]1C[C@H]2C[C@@H](CCc3nn[nH]n3)CC[C@H]2CN1 [TEZAMPANEL ANHYDROUS]
Ki [2]: 32 µM | Ki [3]: 9.2 µM | Ki [4]: > 100 µM | Ki [5]: 50 µM | Ki [6]: 4.2 µM | Ki [7]: > 100 µM | Ki [8]: > 100 µM

NS(=O)(=O)c1cccc2c1c([N+](=O)[O-])cc1nc(O)c(O)nc12 [NBQX]
Ki [3]: 1.6 µM

CN(C)CCc1c[nH]c2ccc(Cn3cncn3)cc12 [RIZATRIPTAN]
ID50 [9]: 8 µg/kg
